This note sets out measurements from the array DNA melting data of Ke et al. (doi:10.1101/2024.01.08.574731).

Series [1] is described as follows: folding enthalpy; higher = less favourable; fluorescence melt of hairpins on a sequencing array, two-state fit. Conditions: sodium 0.088 M. The procedure, abridged: (§1)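 Folding enthalpy and melting temperature come from bootstrapped two-state fits to Cy3 fluorescence of library hairpins carrying annealed Cy3 and quencher oligos on a sequenced MiSeq flow cell. Imaging was done in 50 mM Na-HEPES pH 8.0, 25 mM NaCl, stepping by 2.5 °C up to 60 °C, and signals were normalised to pre-quench Cy3 and to control constructs. Results of four replicates were combined by inverse variance, and fitted temperatures were raised by 9.35 °C to match UV melts.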

The nature of series [2]: melting temperature; fluorescence melt of hairpins on a sequencing array, two-state fit, raised by 9.35 °C to match UV melts. Conditions: sodium 0.088 M. The procedure, abridged:
as §1

As to CGATAGAAATATCG (((((....))))), in series [1], the folding enthalpy is -19.8 kcal/mol. In addition, the Tm in series [2] is 39.1 °C.
Take GCGCTGCGAAAGCAACGC (((.(((....))).))): the folding enthalpy in series [1] is -49 kcal/mol. The Tm in series [2] was determined as 61.5 °C.
The corresponding values for GTTAATCGAAAGATCAAC (((.(((....))).))) are -14.7 kcal/mol and 30.2 °C.
In the same order, the values of GAATGCGAAAGCAGTTC ((((((....))).))) are -13.9 kcal/mol and 41.8 °C.
The corresponding values for GATCAAGTGTTTGATC ((((((....)))))) are -31.8 kcal/mol and 43.5 °C.
For GGGGACGAAAGTCTCCCC ((((((....)))..))), the folding enthalpy in series [1] was -14.3 kcal/mol. Besides, in series [2], the Tm is 58.2 °C.
With GAGTGCCGAAAGGCTCTC (((.(((....))).))), in series [1], the folding enthalpy was -25.6 kcal/mol. Also, the Tm in series [2] stood at 56.4 °C.
The corresponding values for GATAACACGAAAGTGATC (((..(((....)))))) are -10.1 kcal/mol and 24.9 °C.
In the same order, the values of CGTGGCGGAAACGCACG (((.(((....)))))) are -26.5 kcal/mol and 53.7 °C.
Turning to GGACTCGAAAGAGTGTCC ((((((....)))..))), the folding enthalpy in series [1] was -16.9 kcal/mol. In addition, the Tm in series [2] turned out to be 40.7 °C.
For the sequence GTACTGCGAAAGCACTAC (((.(((....))).))), in series [1], the folding enthalpy was -14.8 kcal/mol. Further, the Tm in series [2] is 28.8 °C.
The corresponding values for GCCCCACCGAAAGGTGGC (((..(((....)))))) are -4.81 kcal/mol and 40.7 °C.
Consider GTGTCTTCGAAAGAACAC (((..(((....)))))), for which the folding enthalpy in series [1] is -17.2 kcal/mol. In series [2], the Tm amounted to 32.9 °C.
As to GTATAACGAAAGTTCTAC (((.(((....))).))), the folding enthalpy in series [1] was -20 kcal/mol. Besides, the Tm in series [2] worked out at 31.1 °C.
Regarding GCGTTGCAACGC ((((....)))), the folding enthalpy in series [1] is -33.5 kcal/mol. In addition, the Tm in series [2] came to 59 °C.
In the same order, the values of GGAATCTCGAAAGAGTCC (((..(((....)))))) are -18.4 kcal/mol and 33.2 °C.
GGCAGAGGAAACTTTGCC ((((.((....)).)))): the folding enthalpy in series [1] is -35.5 kcal/mol. In series [2], the Tm turned out to be 48.6 °C.
The corresponding values for GCGAACGAAAGTTGCCGC ((((((....)))..))) are -16.6 kcal/mol and 42.4 °C.
In the same order, the values of GGCCGGTCGAAAGACGCC (((..(((....)))))) are -21.9 kcal/mol and 48.4 °C.
In the same order, the values of GCCCTAGGAAACTAGGAC (.(((((....))))).) are -19.6 kcal/mol and 37.7 °C.
On to GAGAGACCGAAAGGTCTC (((..(((....)))))), for which the folding enthalpy in series [1] is -9.65 kcal/mol. In addition, in series [2], the Tm was 62.5 °C.
The corresponding values for GATCCCACAAGGGATC ((((((....)))))) are -30.6 kcal/mol and 64.7 °C.
The corresponding values for GATCACTGAGTGATC ((((((...)))))) are -40.1 kcal/mol and 55.2 °C.
In the same order, the values of CGCGCGGAAACGCCGCG ((((((....))).))) are -20 kcal/mol and 69.2 °C.
Turning to GACGGTGGAAACGCCGTC (((((.(....).))))), the folding enthalpy in series [1] was -37.7 kcal/mol. Also, the Tm in series [2] was found to be 62.9 °C.
In the same order, the values of GCTATCGAAAGATCAGC ((((((....))).))) are -20.6 kcal/mol and 38.2 °C.
The corresponding values for GGAGGCGAAAGCCATCC ((((((....))).))) are -14.7 kcal/mol and 49.4 °C.
In the same order, the values of GGTCTTGGAAACGAGATC (.(((.(....).))).) are -17.8 kcal/mol and 30.7 °C.
Consider GTTTTTTCGAAAGAAAAC (((..(((....)))))), for which, in series [1], the folding enthalpy is -19.7 kcal/mol. Further, the Tm in series [2] turned out to be 32.1 °C.
In the same order, the values of GAGACGAAAGTCTC (((((....))))) are -23.1 kcal/mol and 67.1 °C.
As to GCATCGCGAAAGCGTAGC ((..(((....)))..)), the folding enthalpy in series [1] is -17.1 kcal/mol. Moreover, the Tm in series [2] was found to be 48.5 °C.
With GTTGCACGAAAGTGTAAC (((.(((....))).))), the folding enthalpy in series [1] was -29.8 kcal/mol. In addition, in series [2], the Tm came out at 55.5 °C.
For GTCATGGAAACATGAC ((((((....)))))), in series [1], the folding enthalpy is -34.5 kcal/mol. The Tm in series [2] worked out at 56.1 °C.
Consider GATCGCACCTGCGATC ((((((....)))))), for which the folding enthalpy in series [1] is -32.3 kcal/mol. The Tm in series [2] turned out to be 69.2 °C.
The corresponding values for GTCGTGGAAACACGAC ((((((....)))))) are -35.4 kcal/mol and 68.5 °C.
In the same order, the values of GGGAATGGAAACGTTCCC (((((.(....).))))) are -38 kcal/mol and 50.6 °C.
With GATCGATAATTCGATC ((((((....)))))), in series [1], the folding enthalpy was -39.6 kcal/mol. Moreover, the Tm in series [2] is 51.2 °C.
